Assay results published in ChEMBL document CHEMBL6078622, “Enhancing outer membrane permeability of tetracycline antibiotics in P. aeruginosa using TOB-CIP conjugates” (RSC Med Chem, 2024).
The source made the active and inactive calls. The rule behind the calls is not given here.

How the values were obtained:
Escherichia = experiment: Synergistic antibacterial activity against Escherichia 94474 assessed as fold change in minocycline MIC by CLSI based broth-microdilution method relative to minocycline alone; type: functional
Summary of the method: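 Checkerboard combination assay against E. coli EC107115 (MDR) and EC94474 (colistin-resistant), run in biological duplicates; the fold change is the tetracycline MIC in combination relative to its MIC alone.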

Pseudomonas aeruginosa [1] = experiment: Synergistic antibacterial activity against Pseudomonas aeruginosa PA101243 in presence of eravacycline by checkerboard assay; type: functional
Pseudomonas aeruginosa [2] = experiment: Synergistic antibacterial activity against Pseudomonas aeruginosa PA095 assessed as fold change in doxycycline MIC by CLSI based broth-microdilution method relative to doxycycline alone; type: functional
Pseudomonas aeruginosa [3] = experiment: Synergistic antibacterial activity against Pseudomonas aeruginosa PA100036 assessed as fold change in tigecycline MIC by CLSI based broth-microdilution method relative to tigecycline alone; type: functional
Pseudomonas aeruginosa [4] = experiment: Synergistic antibacterial activity against Pseudomonas aeruginosa PA101243 assessed as fractional inhibitory concentration index in presence of minocycline by checkerboard assay; type: functional
Pseudomonas aeruginosa [5] = experiment: Synergistic antibacterial activity against Pseudomonas aeruginosa PA095 in presence of minocycline by checkerboard assay; type: functional
Pseudomonas aeruginosa [6] = experiment: Synergistic antibacterial activity against Pseudomonas aeruginosa PA264 assessed as fold change in tigecycline MIC by CLSI based broth-microdilution method relative to tigecycline alone; type: functional
Pseudomonas aeruginosa [7] = experiment: Synergistic antibacterial activity against Pseudomonas aeruginosa PA200 assessed as fractional inhibitory concentration index in presence of tigecycline by checkerboard assay; type: functional
Pseudomonas aeruginosa [8] = experiment: Antibacterial activity against Pseudomonas aeruginosa PA200 assessed as minocycline MIC by CLSI based broth-microdilution method; type: functional
Pseudomonas aeruginosa [9] = experiment: Antibacterial activity against Pseudomonas aeruginosa PA095 assessed as tigecycline MIC by CLSI based broth-microdilution method; type: functional
Pseudomonas aeruginosa [10] = experiment: Synergistic antibacterial activity against Pseudomonas aeruginosa PA259 assessed as fold change in minocycline MIC by CLSI based broth-microdilution method relative to minocycline alone; type: functional
Pseudomonas aeruginosa [11] = experiment: Antibacterial activity against Pseudomonas aeruginosa PA259 assessed as eravacycline MIC by CLSI based broth-microdilution method; type: functional
Pseudomonas aeruginosa [12] = experiment: Synergistic antibacterial activity against Pseudomonas aeruginosa PA114228 in presence of doxycycline by checkerboard assay; type: functional
Pseudomonas aeruginosa [13] = experiment: Synergistic antibacterial activity against Pseudomonas aeruginosa PA200 in presence of doxycycline by checkerboard assay; type: functional
Pseudomonas aeruginosa [14] = experiment: Antibacterial activity against Pseudomonas aeruginosa PA259 assessed as increase in bacterial load in presence of eravacycline by time kill assay; type: functional, organism-based
Pseudomonas aeruginosa [15] = experiment: Synergistic antibacterial activity against Pseudomonas aeruginosa PA101243 in presence of minocycline by checkerboard assay; type: functional

MIC (Pseudomonas aeruginosa [1]): 8 µg/mL
MIC (Pseudomonas aeruginosa [5]): 2 µg/mL
MIC (Pseudomonas aeruginosa [8]): 1 µg/mL
MIC (Pseudomonas aeruginosa [9]): 2 µg/mL
MIC (Pseudomonas aeruginosa [11]): 0.062 µg/mL
MIC (Pseudomonas aeruginosa [12]): 8 µg/mL
MIC (Pseudomonas aeruginosa [13]): 8 µg/mL
MIC (Pseudomonas aeruginosa [15]): 8 µg/mL
Compound: Cl.Cl.Cl.Cl.Cl.Cl.NC[C@H]1O[C@H](O[C@H]2[C@H](OCCCCCCCCCCCCNC(=O)c3cn(C4CC4)c4cc(N5CCNCC5)c(F)cc4c3=O)[C@@H](O[C@H]3O[C@H](CO)[C@@H](O)[C@H](N)[C@H]3O)[C@H](N)C[C@@H]2N)[C@H](N)C[C@@H]1O
fold change (FC) (Escherichia): 8
fold change (FC) (Pseudomonas aeruginosa [2]): 16
fold change (FC) (Pseudomonas aeruginosa [3]): 64
fractional inhibitory concentration index (FICI) (Pseudomonas aeruginosa [4]): 0.25
fold change (FC) (Pseudomonas aeruginosa [6]): 32
fractional inhibitory concentration index (FICI) (Pseudomonas aeruginosa [7]): 0.187
fold change (FC) (Pseudomonas aeruginosa [10]): 512
Activity (Pseudomonas aeruginosa [14]): Active
